According to ChEMBL document CHEMBL1128440 (J Med Chem, 1995):

Columns and labels:
[1] = Partition coefficient (logP); type: physicochemical; details: octanol/water
How it was run: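 log P(o/w) (octanol/water) estimated by a reversed-phase HPLC method.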

Rattus norvegicus [2] = organism: Rattus norvegicus; assay: Tissue biodistribution into estrogen-primed immature female rat bone at 1 hr time interval; type: ADME, organism-based, Bone element; details: in vivo
How it was run: (§1)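 Immature female Sprague-Dawley rats (25 days old, ≈50 g, five per time point) primed with estradiol, 5 μg sc daily for 2 days in 50% ethanol/sunflower seed oil, used 24 h after the last injection. The 18F-labeled ligand was given iv by tail vein in 10% ethanol/saline. Decapitated at 1 or 3 h; blood and organs weighed and gamma-counted. Reported as %ID/g ± SD, n = 5.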

Rattus norvegicus [3] = organism: Rattus norvegicus; assay: Tissue biodistribution into estrogen-primed immature female rat liver at 1 hr time interval; type: ADME, organism-based; details: in vivo; how it was run: as §1
Rattus norvegicus [4] = organism: Rattus norvegicus; assay: Tissue biodistribution into estrogen-primed immature female rat fat at 1 hr blocked time interval; type: ADME, organism-based, Adipose tissue; details: in vivo; how it was run: as §1
Rattus norvegicus [5] = organism: Rattus norvegicus; assay: Tissue biodistribution into estrogen-primed immature female rat bone at 3 hr time interval; type: ADME, organism-based, Bone element; details: in vivo; how it was run: as §1
Rattus norvegicus [6] = organism: Rattus norvegicus; assay: Tissue biodistribution into estrogen-primed immature female rat brain at 3 hr time interval; type: ADME, organism-based; details: in vivo; how it was run: as §1
Rattus norvegicus [7] = organism: Rattus norvegicus; assay: Tissue biodistribution into estrogen-primed immature female rat liver at 1 hr low time interval; type: ADME, organism-based; details: in vivo; how it was run: as §1
Rattus norvegicus [8] = organism: Rattus norvegicus; assay: Tissue biodistribution into estrogen-primed immature female rat uterus/blood at 1 hr time interval; type: ADME, organism-based; details: in vivo; how it was run: as §1
Rattus norvegicus [9] = organism: Rattus norvegicus; assay: Tissue biodistribution into estrogen-primed immature female rat blood at 1 hr blocked time interval; type: ADME, organism-based; details: in vivo; how it was run: as §1
Rattus norvegicus [10] = organism: Rattus norvegicus; assay: Tissue biodistribution into estrogen-primed immature female rat uterus/blood at 1 hr low time interval; type: ADME, organism-based; details: in vivo; how it was run: as §1
Rattus norvegicus [11] = organism: Rattus norvegicus; assay: Tissue biodistribution into estrogen-primed immature female rat brain at 1 hr time interval; type: ADME, organism-based; details: in vivo; how it was run: as §1
Rattus norvegicus [12] = organism: Rattus norvegicus; assay: Tissue biodistribution into estrogen-primed immature female rat uterus at 3 hr time interval; type: ADME, organism-based; details: in vivo; how it was run: as §1
Rattus norvegicus [13] = organism: Rattus norvegicus; assay: Tissue biodistribution into estrogen-primed immature female rat lung at 1 hr blocked time interval; type: ADME, organism-based; details: in vivo; how it was run: as §1
Rattus norvegicus [14] = organism: Rattus norvegicus; assay: Tissue biodistribution into estrogen-primed immature female rat uterus at 1 hr time interval; type: ADME, organism-based; details: in vivo; how it was run: as §1
Rattus norvegicus [15] = organism: Rattus norvegicus; assay: Tissue biodistribution into estrogen-primed immature female rat fat at 1 hr time interval; type: ADME, organism-based, Adipose tissue; details: in vivo; how it was run: as §1
Rattus norvegicus [16] = organism: Rattus norvegicus; assay: Tissue biodistribution into estrogen-primed immature female rat muscle at 1 hr blocked time interval; type: ADME, organism-based; details: in vivo; how it was run: as §1
Rattus norvegicus [17] = organism: Rattus norvegicus; assay: Tissue biodistribution into estrogen-primed immature female rat uterus/blood at 3 hr time interval; type: ADME, organism-based; details: in vivo; how it was run: as §1
Rattus norvegicus [18] = organism: Rattus norvegicus; assay: Tissue biodistribution into estrogen-primed immature female rat blood at 3 hr time interval; type: ADME, organism-based; details: in vivo; how it was run: as §1
Rattus norvegicus [19] = organism: Rattus norvegicus; assay: Tissue biodistribution into estrogen-primed immature female rat kidney at 1 hr time interval; type: ADME, organism-based; details: in vivo; how it was run: as §1
Rattus norvegicus [20] = organism: Rattus norvegicus; assay: Tissue biodistribution into estrogen-primed immature female rat muscle at 3 hr time interval; type: ADME, organism-based; details: in vivo; how it was run: as §1
Rattus norvegicus [21] = organism: Rattus norvegicus; assay: Tissue biodistribution into estrogen-primed immature female rat brain at 1 hr blocked time interval; type: ADME, organism-based; details: in vivo; how it was run: as §1
Rattus norvegicus [22] = organism: Rattus norvegicus; assay: Tissue biodistribution into estrogen-primed immature female rat uterus/muscle at 1 hr time interval; type: ADME, organism-based; details: in vivo
Rattus norvegicus [23] = organism: Rattus norvegicus; assay: Tissue biodistribution into estrogen-primed immature female rat liver at 1 hr blocked time interval; type: ADME, organism-based; details: in vivo; how it was run: as §1
Rattus norvegicus [24] = organism: Rattus norvegicus; assay: Tissue biodistribution into estrogen-primed immature female rat kidney at 1 hr blocked time interval; type: ADME, organism-based; details: in vivo; how it was run: as §1

C[C@]12CCC3C(CCC4=CC(=O)CC[C@@H]43)C1C[C@H]1OC(c3ccco3)O[C@]12C(=O)CF (stereo not given in full)
logP [1]: 4.11
logP ([1]; read-out: logP): 3.87
Injected dose/g (Rattus norvegicus [2]): 1.11%
Injected dose/g (Rattus norvegicus [3]): 2.4%
Injected dose/g (Rattus norvegicus [4]): 2.4%
Injected dose/g (Rattus norvegicus [5]): 1.3%
Injected dose/g (Rattus norvegicus [6]): 0.18%
Injected dose/g (Rattus norvegicus [7]): 1.81%
Uterus to blood concentration ratio (Rattus norvegicus [8]): 18.18%
Injected dose/g (Rattus norvegicus [9]): 0.46%
Injected dose/g (Rattus norvegicus [10]): 14.95%
Injected dose/g (Rattus norvegicus [11]): 0.57%
Injected dose/g (Rattus norvegicus [12]): 7.83%
Injected dose/g (Rattus norvegicus [13]): 1.16%
Injected dose/g (Rattus norvegicus [14]): 6.8%
Injected dose/g (Rattus norvegicus [15]): 2.16%
Injected dose/g (Rattus norvegicus [16]): 0.71%
uterus/blood ratio (Rattus norvegicus [17]): 48
Injected dose/g (Rattus norvegicus [18]): 0.19%
Injected dose/g (Rattus norvegicus [19]): 1.66%
Injected dose/g (Rattus norvegicus [20]): 0.26%
Injected dose/g (Rattus norvegicus [21]): 0.49%
Uterus to muscle uptake ratio (Rattus norvegicus [22]): 11.63%
Injected dose/g (Rattus norvegicus [23]): 2.49%
Injected dose/g (Rattus norvegicus [24]): 1.72%
